CCR6 antag = blocks CCL20-driven beta-arrestin recruitment at human CCR6; inhibition, % at 20 µM; 0.49% of 340,000 active; CHO-K1 CCR6 PathHunter beta-arrestin, luminescence, CCL20-stimulated; P51684;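 active = compounds whose inhibition of the agonist-driven luminescence signal at 20 µM reaches about 50%, limit read from the data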;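 note: cells stimulated with CCL20 at 14 nM final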
APJ ag = agonists of human APJ apelin receptor; P35414; CHO-K1 APJ PathHunter beta-arrestin, luminescence; 0% DMSO wells, 100% apelin; activation, % at 20 µM; 0.11% of 330,000 active;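 active = activation more than six SD over the plate average, tested at 20 µM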
Target sequence (P35414 whole entry, looked up): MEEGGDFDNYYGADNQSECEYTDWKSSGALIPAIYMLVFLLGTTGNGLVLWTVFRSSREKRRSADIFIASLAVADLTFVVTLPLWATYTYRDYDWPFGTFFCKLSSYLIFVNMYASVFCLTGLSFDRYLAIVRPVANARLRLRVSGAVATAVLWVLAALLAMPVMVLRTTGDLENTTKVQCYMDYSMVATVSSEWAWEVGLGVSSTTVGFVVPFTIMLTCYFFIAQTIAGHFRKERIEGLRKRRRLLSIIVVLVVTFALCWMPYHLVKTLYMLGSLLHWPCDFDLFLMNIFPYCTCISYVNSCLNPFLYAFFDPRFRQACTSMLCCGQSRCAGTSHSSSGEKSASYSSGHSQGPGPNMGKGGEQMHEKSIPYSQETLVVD
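Material: CHO-K1 APJ beta-arrestin complementation cell line; Input: cell density 1000 per well; Incubation: compound stimulation 90 min at 25 °C, detection 60 min; Signal: luminescence from split beta-galactosidase complementation, Galacton Star/Emerald II substrate; Controls: DMSO-only wells as negative, 10 nM Apelin-13 as positive control.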
Beta2AR agonist = human beta-2 adrenergic receptor agonism by FAP; response, % (test concentration not listed); Am2.2-beta2AR cells, FAP receptor internalization, flow cytometry; P07550; 0.43% of 340,000 active; AID 504454;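 active = response above a set limit, near 3 SD of response in nonfluorescent compounds, cut at about 42% in these data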
APJ antagonist = blocks the human apelin receptor APJ; inhibition, % at 20 µM; CHO-K1 APJ beta-arrestin complementation, luminescence; P35414; 0.32% of 330,000 active;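 active = inhibition above about 40% at 20 µM, limit read from the data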;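 note: cells challenged with 10 nM apelin-13 agonist together with compound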
CXCR6 inh = inhibitors of human CXCR6 receptor. O00574. CHO-K1 PathHunter CXCR6 beta-arrestin, luminescence. inhibition, % at 20 µM. 0.36% of 360,000 active. AID 602244; in the data active = inhibition above about 34%, passing the limit was not always enough;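 note: antagonist mode with CXCL16 agonist at 10 nM final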
Target sequence (O00574 whole entry, looked up): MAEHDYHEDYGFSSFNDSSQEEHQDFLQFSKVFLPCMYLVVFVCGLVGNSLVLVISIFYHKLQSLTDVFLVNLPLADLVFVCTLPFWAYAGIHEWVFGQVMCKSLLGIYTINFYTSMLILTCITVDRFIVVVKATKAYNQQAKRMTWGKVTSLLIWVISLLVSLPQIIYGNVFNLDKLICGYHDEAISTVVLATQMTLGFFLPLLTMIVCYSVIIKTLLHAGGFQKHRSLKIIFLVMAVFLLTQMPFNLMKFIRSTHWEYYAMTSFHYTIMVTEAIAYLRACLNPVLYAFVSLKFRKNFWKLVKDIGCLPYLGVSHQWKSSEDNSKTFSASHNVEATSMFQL
EBI2 antag = blocks human EBI2 receptor beta-arrestin signaling. inhibition, % at 5 µM. 0.81% of 360,000 active. AID 651636. EBI2 beta-arrestin recruitment, luminescence, 7a,25-OHC stimulated. P32249; in the data active = inhibition above about 38%;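 note: enzyme fragment complementation signal reports receptor beta-arrestin coupling in cells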
APJ ag confirm = confirmation of human APJ apelin receptor agonists. shares compounds with APJ ag. CHO-K1 APJ PathHunter beta-arrestin, luminescence. activation, % at 20 µM. 10% of 310 active. AID 2764;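 active = activation above 40%, taking the highest of four retests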
APJ antag conf = APJ receptor antagonism confirmation; 66% of 950 active; AID 2766; APJ beta-arrestin recruitment, luminescence, antagonist mode; shares compounds with APJ antagonist; inhibition, % at 20 µM; in the data active = inhibition above about 50%
Large screens that a line does not name were inactive (follow-up assays come after a bar, where shown). Shown are actives, neighbours in structure and some others; about 1.8% of the full set was active somewhere.

CN1[C@@H]2CCC[C@H]1CC(=O)C2	none (no result: APJ ag, APJ antagonist)
COc1ccc(N2C(=O)/C(=C/c3ccc(C)o3)C(=O)NC2=S)cc1	Beta2AR agonist 44
COc1ccc(-c2nc3ccccc3c(=O)n2-c2ccc(OC)cc2)cc1	none
CN1/C(=C\C=C\C2=[N+](C)c3ccc4ccccc4c3C2(C)C)C(C)(C)c2ccccc21	APJ antagonist 43 (no result: CCR6 antag, Beta2AR agonist, CXCR6 inh, EBI2 antag)
COCCCn1c(N)c(C(=O)OCCOC)c2nc3ccccc3nc21	none
O=[N+]([O-])c1ccc(Cl)c([N+](=O)[O-])c1	Beta2AR agonist 59
O=C1NC(=O)C(=Cc2ccc(-c3ccc(F)cc3O)o2)C(=O)N1	Beta2AR agonist 42
O=c1[nH]c(O)c(/C=C2/C=CC(c3cc(Cl)ccc3Cl)=N2)c(=O)[nH]1	APJ ag 19 | APJ ag confirm inactive
COC1C(O)C(C)OC(OC2C(Oc3cccc4c(O)c5c(=O)oc6ccc(C)c7c(=O)oc(c34)c5c67)OC(C)C(O)C2O)C1O (stereo not given)	none (no result: APJ ag, APJ antagonist)
CN1CCCC1CCOC(C)(c1ccccc1)c1ccc(Cl)cc1 (stereo not given)	none (no result: APJ ag, APJ antagonist)
Cc1ccc2c(C)c3ccc4ccccc4c3c[n+]2c1	none (no result: APJ ag, APJ antagonist)
CC(C)(C)N1CC(C(=O)c2ccccc2)C1c1ccccc1 (stereo not given)	none (no result: APJ ag, APJ antagonist)
CCCCCn1c(NC(=O)c2ccco2)c(C(=O)OCC)c2nc3ccccc3nc21	APJ antagonist 49 | APJ antag conf inactive
CCOc1ccc(N2C(=O)/C(=C/c3ccc(C)o3)C(=O)NC2=S)cc1	none
CC1=Nc2ccccc2/C1=C/c1c(O)[nH]c(=O)[nH]c1=O	none
CS(=O)(=O)c1ccc(C2=C(CNC(=O)c3nccs3)[C@H]3CC[C@@H](C2)N3Cc2ccccc2)cc1	none (no result: CCR6 antag, APJ ag, Beta2AR agonist, APJ antagonist)
CN1C(=O)/C(=C/C=C/c2ccco2)C(=O)NC1=S	Beta2AR agonist 58
C=C(C=O)C[C@@H]1C[C@H](O)C2OC3C[C@]4(C)OC5/C=C\CC6OC7C(CC=CCC6OC5CCCC4OC3CC2O1)OC1CC2OC3CC(=O)OC3C[C@@H](C)C[C@@]2(C)OC1C[C@@H]7C (stereo not given in full)	APJ ag 21 (no result: Beta2AR agonist, CXCR6 inh, EBI2 antag) | APJ ag confirm inactive
Cc1sc(-n2c(C)cc(C=C3C(=O)NC(=O)NC3=O)c2C)c(C#N)c1C	APJ ag 11 (no result: Beta2AR agonist, CXCR6 inh, EBI2 antag) | APJ ag confirm inactive
CN(C)c1ccc(/C=C/C=C2/C(=O)NC(=O)N(c3ccccc3)C2=O)cc1	CCR6 antag 66, CXCR6 inh 46 (no result: APJ ag, APJ antagonist)
Cc1cccc(N2C(=O)NC(=O)/C(=C\C=C\c3ccco3)C2=O)c1	Beta2AR agonist 69
C=C1C(=O)OC2CC(C)C3C=CC(=O)C3(C)C(O)C12 (stereo not given)	EBI2 antag 47 (no result: APJ ag, APJ antagonist)
NC(N)=N/N=C/c1ccc(N(c2ccccc2)c2ccccc2)cc1	APJ ag 40 | APJ ag confirm inactive
Oc1c(Cl)cccc1Cc1cc(Cl)cc(Cl)c1O	none (no result: APJ ag, APJ antagonist)
O=C1NC(=S)N(c2ccc(F)cc2)C(=O)/C1=C/c1ccco1	none (no result: CCR6 antag, Beta2AR agonist, CXCR6 inh, EBI2 antag)
CC(CC(C)(C)N1CC1)=NNC(=O)Nc1cccc2ccccc12	none (no result: APJ ag, APJ antagonist)
CCn1nc(-c2ccccc2)nc2c(=O)n(C)c(=O)nc1-2	Beta2AR agonist 69
CC(C)OCCCNC(=O)c1c(N)n(Cc2cccs2)c2nc3ccccc3nc12	EBI2 antag 71
CCOC(=O)c1c(NS(=O)(=O)c2ccccc2)n(CCCOC)c2nc3ccccc3nc12	CCR6 antag 60, APJ antagonist 50 | APJ antag conf inactive
CN(C)c1ccc(C=C2C(=O)NC(=S)NC2=O)cc1	none (no result: APJ ag, APJ antagonist)
Cc1ccc(/C=C2\C(=O)NC(=S)N(c3cccc(F)c3)C2=O)o1	Beta2AR agonist 50
CC1(C)C[C@H]2C=C(C=O)[C@]3(C=O)C[C@]3(C)[C@H]2C1	APJ ag 31 | APJ ag confirm inactive
CC1(CCCc2ccc(N(CCCl)CCCl)cc2)NC(=O)NC1=O (stereo not given)	none (no result: CCR6 antag, APJ ag, Beta2AR agonist, APJ antagonist)
CN(C)CC(C(=O)Cc1ccccc1)c1ccccc1 (stereo not given)	none (no result: APJ ag, APJ antagonist)
CN1/C(=C\C=C2C(=O)NC(=O)NC2=O)C(C)(C)c2ccccc21	none
CC(C)CCn1c(N)c(C(=O)NCc2cccs2)c2nc3ccccc3nc21	APJ antagonist 55 | APJ antag conf inactive
CCCSc1nc(O)c(CC)c(=O)n1C(C)CC (stereo not given)	APJ ag 60 | APJ ag confirm 62
Cc1ccc(N2C(=O)NC(=O)/C(=C\c3ccoc3)C2=O)cc1	none
Cc1ccc(N2C(=O)NC(=O)/C(=C\C=C\c3ccco3)C2=O)cc1C	Beta2AR agonist 60 (no result: APJ ag, APJ antagonist)
C=CCN1C(=O)NC(=O)/C(=C/C=C/c2ccccc2)C1=O	Beta2AR agonist 75 (no result: APJ ag, APJ antagonist)
Cc1cc(N2CCOCC2)ccc1/C=C1\C(=O)NC(=O)N(c2ccccc2)C1=O	none
Oc1ccc(O)c2c1C1(Cl)C(Cl)=C(Cl)C2(Cl)C1(Cl)Cl	none (no result: APJ ag, APJ antagonist)
CCN(CC)C(=O)c1ccc(NC(=O)c2cccc(C(F)(F)F)c2)cc1	none
CN1/C(=C\C=Nc2ccccc2)C(C)(C)c2ccccc21	none
CC(C)(C)n1cccc1/C=C1\C(=O)NC(=O)N(c2ccccc2)C1=O	none
CC(=O)N(C)C1=Nc2ccc(Cl)cc2C(c2ccccc2)=[N+]([O-])C1	none (no result: APJ ag, APJ antagonist)
COc1ccc(C(=O)C2CCCN(CCO)C2)c(C)c1 (stereo not given)	APJ antagonist 111 | APJ antag conf inactive
C=CCN1C(=O)NC(=O)/C(=C/c2ccc(OC)c(CSc3ccccn3)c2)C1=O	none
O=C1C(=O)c2ccccc2-c2ccccc21	APJ ag 37, Beta2AR agonist 103 | APJ ag confirm 42
CC1CCN(C(CC(=O)c2ccccc2)C(=O)c2ccccc2)CC1 (stereo not given)	CCR6 antag 65 (no result: APJ ag, APJ antagonist)
CC(C)c1oc(=O)cc2c1[C@@H](O)[C@H]1OC(=O)[C@@]3(C)C[C@@H](O)[C@@H](O)[C@@]2(C)C13 (stereo not given in full)	Beta2AR agonist 75
O=C(N/N=C\C1C(=O)NC(=S)N(c2ccccc2)C1=O)c1ccc(O)cc1 (stereo not given)	CCR6 antag 62

Compound activity deposited in PubChem BioAssay by several laboratories.
